Reference: ChEMBL document CHEMBL1629657, “In vitro antimicrobial activity of a new cephalosporin, ceftaroline, and determination of quality control ranges for MIC testing” (2009)
Values after ≈ are worked out from the molar mass of the structure shown.

How the values were obtained:
Type in all cases: functional
Staphylococcus aureus [1] = assay: Antimicrobial activity against vancomycin-intermediate Staphylococcus aureus by broth microdilution method
How it was run: (§1)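 Clinical isolates were tested by CLSI broth microdilution in unsupplemented cation-adjusted Mueller-Hinton broth. The read-out was the MIC, reported as MIC90 (μg/ml) per species or phenotypic group. Ceftriaxone, levofloxacin and imipenem were run in parallel as comparators.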

Staphylococcus aureus [2] = assay: Antimicrobial activity against methicillin-resistant Staphylococcus aureus by broth microdilution method
How it was run: (§2)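 Isolates of the stated resistance phenotype were tested by CLSI broth microdilution in unsupplemented cation-adjusted Mueller-Hinton broth. Ceftaroline was compared with ceftriaxone, levofloxacin and imipenem. Activity was expressed as MICs (MIC90 in μg/ml).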

Klebsiella pneumoniae [3] = assay: Antimicrobial activity against ESBL-positive Klebsiella pneumoniae by broth microdilution method; how it was run: as §1
Pseudomonas aeruginosa [4] = assay: Antimicrobial activity against multidrug resistant Pseudomonas aeruginosa by broth microdilution method; how it was run: as §2
Haemophilus influenzae [5] = assay: Antimicrobial activity against beta-lactamase-negative ampicillin resistant Haemophilus influenzae by broth microdilution method
How it was run: (§3)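 CLSI broth microdilution in Haemophilus test medium (cation-adjusted Mueller-Hinton base) against clinical H. influenzae isolates of the stated phenotype. Ceftaroline was compared with ceftriaxone, levofloxacin and imipenem. Activity was expressed as MICs (MIC90 in μg/ml).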

Providencia rettgeri = assay: Antimicrobial activity against Proteus rettgeri by broth microdilution method; how it was run: as §1
Streptococcus pneumoniae [6] = assay: Antimicrobial activity against penicillin-susceptible Streptococcus pneumoniae by broth microdilution method
How it was run: (§4)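 Streptococcal isolates were tested by CLSI broth microdilution in cation-adjusted Mueller-Hinton broth supplemented with 3% lysed horse blood. The read-out was the MIC, with MIC90 (μg/ml) reported per group. Ceftriaxone, levofloxacin and imipenem served as comparators.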

Serratia marcescens = assay: Antimicrobial activity against Serratia marcescens by broth microdilution method; how it was run: as §1
Streptococcus pneumoniae [7] = assay: Antimicrobial activity against penicillin-intermediate Streptococcus pneumoniae by broth microdilution method
How it was run: (§5)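 CLSI broth microdilution in cation-adjusted Mueller-Hinton broth with 3% lysed horse blood, against streptococcal clinical isolates of the stated phenotype. Ceftaroline was compared with ceftriaxone, levofloxacin and imipenem. Activity was expressed as MICs (MIC90 in μg/ml).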

Staphylococcus aureus [8] = assay: Antimicrobial activity against vancomycin-resistant Staphylococcus aureus by broth microdilution method; how it was run: as §2
[9] = fT>MIC Staphylococcus aureus infected mouse model for 1-log kill
Providencia stuartii = assay: Antimicrobial activity against Proteus stuartii by broth microdilution method; how it was run: as §1
[10] = fT>MIC Streptococcus pneumoniae infected mouse model for 1-log kill
Burkholderia cepacia = assay: Antimicrobial activity against Burkholderia cepacia by broth microdilution method; how it was run: as §1
Corynebacterium jeikeium = assay: Antimicrobial activity against Corynebacterium jeikeium by broth microdilution method; how it was run: as §1
Haemophilus influenzae [11] = assay: Antimicrobial activity against beta-lactamase-positive Haemophilus influenzae by broth microdilution method
How it was run: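 H. influenzae isolates were tested by CLSI broth microdilution using Haemophilus test medium. The MIC was read and MIC90 (μg/ml) reported for the group. Ceftriaxone, levofloxacin and imipenem served as comparators.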

Enterococcus faecium [12] = assay: Antimicrobial activity against Enterococcus faecium by broth microdilution method; how it was run: as §1
Enterococcus faecium [13] = assay: Antimicrobial activity against vancomycin-susceptible Enterococcus faecium by broth microdilution method; how it was run: as §1
Enterobacter cloacae = assay: Antimicrobial activity against ESBL-negative Enterobacter cloacae by broth microdilution method; how it was run: as §1
Haemophilus influenzae [14] = assay: Antimicrobial activity against beta-lactamase-negative Haemophilus influenzae by broth microdilution method; how it was run: as §3
Enterococcus faecalis [15] = assay: Antimicrobial activity against Enterococcus faecalis by broth microdilution method; how it was run: as §1
Streptococcus pyogenes [16] = assay: Antimicrobial activity against macrolide-susceptible Streptococcus pyogenes by broth microdilution method; how it was run: as §5
Streptococcus pneumoniae [17] = assay: Antimicrobial activity against penicillin-resistant Streptococcus pneumoniae by broth microdilution method; how it was run: as §5
Streptococcus agalactiae = assay: Antimicrobial activity against Streptococcus agalactiae by broth microdilution method; how it was run: as §4
Staphylococcus aureus [18] = assay: Antimicrobial activity against methicillin-susceptible Staphylococcus aureus by broth microdilution method; how it was run: as §1
Staphylococcus [19] = assay: Antimicrobial activity against methicillin-resistant coagulase-negative Staphylococcus by broth microdilution method; how it was run: as §2
Shigella sp. = assay: Antimicrobial activity against Shigella spp. by broth microdilution method; how it was run: as §1
Moraxella catarrhalis = assay: Antimicrobial activity against Moraxella catarrhalis by broth microdilution method; how it was run: as §1
Staphylococcus [20] = assay: Antimicrobial activity against methicillin-susceptible coagulase-negative Staphylococcus by broth microdilution method; how it was run: as §1
Streptococcus viridans = assay: Antimicrobial activity against Streptococcus viridans group clinical isolate by broth microdilution method; how it was run: as §4
Streptococcus pneumoniae [21] = assay: Antimicrobial activity against levofloxacin-resistant Streptococcus pneumoniae by broth microdilution method; how it was run: as §5
Escherichia coli [22] = assay: Antimicrobial activity against ESBL-negative Escherichia coli by broth microdilution method; how it was run: as §1
Escherichia coli [23] = assay: Antimicrobial activity against ESBL-positive Escherichia coli by broth microdilution method; how it was run: as §1
Klebsiella pneumoniae [24] = assay: Antimicrobial activity against ESBL-negative Klebsiella pneumoniae by broth microdilution method; how it was run: as §1
Streptococcus pyogenes [25] = assay: Antimicrobial activity against macrolide-resistant Streptococcus pyogenes by broth microdilution method; how it was run: as §5
[26] = test system: Stenotrophomonas maltophilia; assay: Antimicrobial activity against Stenotrophomonas maltophilia by broth microdilution method; how it was run: as §1
Proteus mirabilis = assay: Antimicrobial activity against Proteus mirabilis by broth microdilution method; how it was run: as §1
Listeria monocytogenes = assay: Antimicrobial activity against Listeria monocytogenes by broth microdilution method; how it was run: as §1
Enterococcus faecalis [27] = assay: Antimicrobial activity against vancomycin-susceptible Enterococcus faecalis by broth microdilution method; how it was run: as §1
Salmonella sp. = assay: Antimicrobial activity against Salmonella spp. by broth microdilution method; how it was run: as §1
Proteus vulgaris = assay: Antimicrobial activity against Proteus vulgaris by broth microdilution method; how it was run: as §1
Pseudomonas aeruginosa [28] = assay: Antimicrobial activity against Pseudomonas aeruginosa by broth microdilution method; how it was run: as §1
Morganella morganii = assay: Antimicrobial activity against Morganella morganii by broth microdilution method; how it was run: as §1
[29] = fT>MIC Enterobacteriaceae infected mouse model for 1-log kill
Klebsiella aerogenes = assay: Antimicrobial activity against ESBL-negative Enterobacter aerogenes by broth microdilution method; how it was run: as §1

## CCO/N=C(\C(=O)N[C@@H]1C(=O)N2C(C(=O)[O-])=C(Sc3nc(-c4cc[n+](C)cc4)cs3)CS[C@H]12)c1nsc(NP(=O)(O)O)n1 [CEFTAROLINE FOSAMIL]
Staphylococcus aureus [1]
  MIC50: 1 µg/mL (≈ 1.46 µM)
  MIC90: 1 µg/mL (≈ 1.46 µM)
Staphylococcus aureus [2]
  MIC: 0.5 µg/mL (≈ 0.73 µM)
  MIC50: 0.5 µg/mL (≈ 0.73 µM)
  MIC90: 1 µg/mL (≈ 1.46 µM)
Klebsiella pneumoniae [3]
  MIC50: 32 µg/mL (≈ 46.7 µM)
  MIC90: > 32 µg/mL
Pseudomonas aeruginosa [4]
  MIC50: 16 µg/mL (≈ 23.4 µM)
Haemophilus influenzae [5]
  MIC50: 0.12 µg/mL (≈ 0.175 µM)
  MIC90: 0.25 µg/mL (≈ 0.365 µM)
Providencia rettgeri
  MIC50: 1 µg/mL (≈ 1.46 µM)
  MIC90: 4 µg/mL (≈ 5.84 µM)
Streptococcus pneumoniae [6]
  MIC: 0.015 µg/mL (≈ 0.0219 µM)
  MIC50: 0.015 µg/mL (≈ 0.0219 µM)
  MIC90: 0.015 µg/mL (≈ 0.0219 µM)
Serratia marcescens
  MIC: 0.5 µg/mL (≈ 0.73 µM)
  MIC50: 0.5 µg/mL (≈ 0.73 µM)
  MIC90: 8 µg/mL (≈ 11.7 µM)
Streptococcus pneumoniae [7]
  MIC50: 0.03 µg/mL (≈ 0.0438 µM)
  MIC90: 0.06 µg/mL (≈ 0.0876 µM)
Staphylococcus aureus [8]
  MIC: 0.5 µg/mL (≈ 0.73 µM)
[9]
  fT>MIC: 33%
Providencia stuartii
  MIC50: 1 µg/mL (≈ 1.46 µM)
  MIC90: 4 µg/mL (≈ 5.84 µM)
[10]
  fT>MIC: 43%
Burkholderia cepacia
  MIC50: > 32 µg/mL
  MIC90: > 32 µg/mL
Corynebacterium jeikeium
  MIC50: > 32 µg/mL
  MIC90: > 32 µg/mL
Haemophilus influenzae [11]
  MIC: 0.015 µg/mL (≈ 0.0219 µM)
  MIC50: 0.015 µg/mL (≈ 0.0219 µM)
  MIC90: 0.06 µg/mL (≈ 0.0876 µM)
Enterococcus faecium [12]
  MIC50: 32 µg/mL (≈ 46.7 µM)
  MIC90: > 32 µg/mL
Enterococcus faecium [13]
  MIC50: 1 µg/mL (≈ 1.46 µM)
  MIC90: 16 µg/mL (≈ 23.4 µM)
Enterobacter cloacae
  MIC50: 0.12 µg/mL (≈ 0.175 µM)
  MIC90: 0.5 µg/mL (≈ 0.73 µM)
Haemophilus influenzae [14]
  MIC: 0.015 µg/mL (≈ 0.0219 µM)
  MIC50: 0.015 µg/mL (≈ 0.0219 µM)
  MIC90: 0.015 µg/mL (≈ 0.0219 µM)
Enterococcus faecalis [15]
  MIC50: 2 µg/mL (≈ 2.92 µM)
  MIC90: 4 µg/mL (≈ 5.84 µM)
Streptococcus pyogenes [16]
  MIC: 0.015 µg/mL (≈ 0.0219 µM)
  MIC50: 0.015 µg/mL (≈ 0.0219 µM)
  MIC90: 0.015 µg/mL (≈ 0.0219 µM)
Streptococcus pneumoniae [17]
  MIC50: 0.25 µg/mL (≈ 0.365 µM)
  MIC90: 0.5 µg/mL (≈ 0.73 µM)
Streptococcus agalactiae
  MIC: 0.015 µg/mL (≈ 0.0219 µM)
  MIC50: 0.015 µg/mL (≈ 0.0219 µM)
  MIC90: 0.015 µg/mL (≈ 0.0219 µM)
Staphylococcus aureus [18]
  MIC: 0.25 µg/mL (≈ 0.365 µM)
  MIC50: 0.25 µg/mL (≈ 0.365 µM)
  MIC90: 0.25 µg/mL (≈ 0.365 µM)
Staphylococcus [19]
  MIC50: 0.25 µg/mL (≈ 0.365 µM)
  MIC90: 0.5 µg/mL (≈ 0.73 µM)
Shigella sp.
  MIC50: 0.03 µg/mL (≈ 0.0438 µM)
  MIC90: 0.12 µg/mL (≈ 0.175 µM)
Moraxella catarrhalis
  MIC50: 0.12 µg/mL (≈ 0.175 µM)
  MIC90: 0.25 µg/mL (≈ 0.365 µM)
Staphylococcus [20]
  MIC50: 0.06 µg/mL (≈ 0.0876 µM)
  MIC90: 0.25 µg/mL (≈ 0.365 µM)
Streptococcus viridans
  MIC: 0.015 µg/mL (≈ 0.0219 µM)
  MIC50: 0.015 µg/mL (≈ 0.0219 µM)
  MIC90: 0.12 µg/mL (≈ 0.175 µM)
Streptococcus pneumoniae [21]
  MIC50: 0.03 µg/mL (≈ 0.0438 µM)
  MIC90: 0.25 µg/mL (≈ 0.365 µM)
Escherichia coli [22]
  MIC50: 0.06 µg/mL (≈ 0.0876 µM)
  MIC90: 1 µg/mL (≈ 1.46 µM)
Escherichia coli [23]
  MIC50: > 32 µg/mL
  MIC90: > 32 µg/mL
Klebsiella pneumoniae [24]
  MIC50: 0.06 µg/mL (≈ 0.0876 µM)
  MIC90: 0.25 µg/mL (≈ 0.365 µM)
Streptococcus pyogenes [25]
  MIC: 0.015 µg/mL (≈ 0.0219 µM)
  MIC50: 0.015 µg/mL (≈ 0.0219 µM)
  MIC90: 0.015 µg/mL (≈ 0.0219 µM)
[26]
  MIC50: > 32 µg/mL
  MIC90: > 32 µg/mL
Proteus mirabilis
  MIC50: 0.06 µg/mL (≈ 0.0876 µM)
  MIC90: 4 µg/mL (≈ 5.84 µM)
Listeria monocytogenes
  MIC50: 4 µg/mL (≈ 5.84 µM)
  MIC90: 4 µg/mL (≈ 5.84 µM)
Enterococcus faecalis [27]
  MIC: 1 µg/mL (≈ 1.46 µM)
  MIC50: 1 µg/mL (≈ 1.46 µM)
  MIC90: 4 µg/mL (≈ 5.84 µM)
Salmonella sp.
  MIC50: 0.12 µg/mL (≈ 0.175 µM)
  MIC90: > 32 µg/mL
Proteus vulgaris
  MIC50: 16 µg/mL (≈ 23.4 µM)
  MIC90: > 32 µg/mL
Pseudomonas aeruginosa [28]
  MIC50: 16 µg/mL (≈ 23.4 µM)
  MIC90: > 32 µg/mL
Morganella morganii
  MIC50: > 32 µg/mL
  MIC90: > 32 µg/mL
[29]
  fT>MIC: 41%
Klebsiella aerogenes
  MIC50: 0.12 µg/mL (≈ 0.175 µM)
  MIC90: > 32 µg/mL
